Assay [1] has as its system T47D. Nature of the assay: Growth inhibition of human T47D cells after 48 hrs. It is filed as functional. The method, boiled down:
(§1)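 Cells were exposed continuously to compound for 48 h at 37 °C in 96-well format. CellTiter-Glo reagent was added with agitation, then 10-15 min at room temperature before luminescence read-out.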

Assay [2] in a line: Growth inhibition of human H1299 cells after 48 hrs. Format: functional. Particulars: NCI-H1299, 48 h. The method, boiled down:
as §1

For assay [3], the system named is NCI-H1299. Nature of the assay: Apoptosis inducing activity in human H1299 cells by caspase activation assay. Format: functional, cell-based. The method, boiled down:
(§2)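 Cell-based caspase activation (apoptosis induction) HTS assay run in T47D breast and H1299 non-small-cell lung cancer cells; EC50 reported as mean ± SEM of three or more experiments.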

For assay [4], the target named is Tubulin. Nature of the assay: Inhibition of tubulin polymerization. Format: protein-complex assay, Homo sapiens.
In assay [5] the test system is T47D. Description: Apoptosis inducing activity in human T47D cells by caspase activation assay. Format: functional, cell-based. The method in brief:
as §2

Molecules are shown by their SMILES.

This is an account of results in ChEMBL document CHEMBL1143677, “Discovery of 4-aryl-4H-chromenes as a new series of apoptosis inducers using a cell- and caspase-based high-throughput screening assay. 3. Structure-activity relationships of fused rings at the 7,8-positions” (J Med Chem, 2007).

What is called GI50 is the concentration giving 50% growth inhibition. Low values mean more potent growth inhibition, high ones less potent growth inhibition. What is called EC50 is the concentration at which the effect is half-maximal. A lower EC50 goes with a more potent agent. The term IC50 denotes the midpoint of a concentration-inhibition curve. Higher therefore signals weaker potency.

Regarding `COc1cc(C2C(C#N)=C(N)Oc3c2ccc2cc[nH]c32)cc(Br)c1OC` (stereo not given), the values for the GI50 in assay [1] and in assay [2] were 9 nM and 6 nM, respectively. In assay [3], this compound showed an EC50 of 53 nM. Besides, in assay [4], the IC50 came to 900 nM.

For the compound `COc1cc(C2C(C#N)=C(N)Oc3c2ccc2cnccc32)cc(Br)c1OC` (stereo not given), the EC50 in assay [5] was determined as 61 nM; in assay [3] it was 150 nM. Besides, the GI50 stood at 57 nM in assay [1] and 71 nM in assay [2].

On to `N#CC1=C(N)Oc2c(ccc3[nH]ccc23)C1c1cccc([N+](=O)[O-])c1` (stereo not given), for which the results for the 50% effective concentration (EC50) in assay [5] and in assay [3] were 68 nM and 96 nM, respectively.

Take `COc1cc(C2C(C#N)=C(N)Oc3c2ccc2cccnc32)cc(Br)c1OC` (stereo not given): the 50% effective concentration (EC50) in assay [5] turned out to be 29 nM; in assay [3], 94 nM.

In the case of `COc1cc(C2C(C#N)=C(N)Oc3c2ccc2cnccc32)cc(I)c1OC` (stereo not given), the half-maximal effective concentration (EC50) stood at 64 nM in assay [5] and 130 nM in assay [3].

Turning to `N#CC1=C(N)Oc2c(ccc3[nH]ccc23)C1c1ccccc1` (stereo not given), it took 430 nM to reach a half-maximal effect in assay [3] (EC50). That is a sub-micromolar value.

In the case of `COc1cc(C2C(C#N)=C(N)Oc3c2ccc2c3CCCC2)cc(Br)c1OC` (stereo not given), the concentration for a half-maximal effect (EC50) came to 190 nM in assay [5] and 520 nM in assay [3].

Consider `COc1cncc(C2C(C#N)=C(N)Oc3c2ccc2[nH]ccc32)c1` (stereo not given), for which the half-maximal effective concentration (EC50) is 16 nM in assay [5] and 30 nM in assay [3].

On to `COc1cc(C2C(C#N)=C(N)Oc3c2ccc2nc(C)c(C)nc32)cc(Br)c1OC` (stereo not given), for which the figures for the EC50 in assay [5] and in assay [3] were 2120 nM and 2720 nM, respectively.

As for `COc1cc(C2C(C#N)=C(N)Oc3c2ccc2[nH]ccc32)cc(Br)c1O` (stereo not given), the EC50 in assay [5] came out at 13 nM; in assay [3], 25 nM. The figures for the concentration for 50% growth inhibition (GI50) in assay [1] and in assay [2] were 57 nM and 71 nM, respectively.

Take `COc1cccc(C2C(C#N)=C(N)Oc3c2ccc2[nH]ccc32)c1` (stereo not given): the results for the EC50 in assay [5] and in assay [3] were 52 nM and 66 nM, respectively.

On to `COc1cc(C2C(C#N)=C(N)Oc3c2ccc2ccccc32)cc(Br)c1OC` (stereo not given), for which the EC50 is 73 nM in assay [5] and 93 nM in assay [3].

Turning to `COc1cc(C2C(C#N)=C(N)Oc3c2ccc2ccccc32)cc(OC)c1OC` (stereo not given), the concentration for a half-maximal effect (EC50) in assay [5] stood at 27 nM; in assay [3] it was 67 nM.

For `COc1cc(OC)cc(C2C(C#N)=C(N)Oc3c2ccc2cc[nH]c32)c1` (stereo not given), the concentration giving a half-maximal response (EC50) came to 31 nM in assay [5] and 59 nM in assay [3].

For `COc1cc(C2C(C#N)=C(N)Oc3c2ccc2cc[nH]c32)cc(Br)c1O` (stereo not given), the results for the 50% effective concentration (EC50) in assay [5] and in assay [3] were 35 nM and 80 nM, respectively. The GI50 in assay [1] and in assay [2] was 70 nM in each case.

As to `COc1cc(C2C(C#N)=C(N)Oc3c2ccc2ncccc32)cc(Br)c1OC` (stereo not given), the EC50 was 65 nM in assay [5] and 140 nM in assay [3].

On to `COc1cc(OC)cc(C2C(C#N)=C(N)Oc3c2ccc2[nH]ccc32)c1` (stereo not given), for which the figures for the EC50 in assay [5] and in assay [3] were 30 nM and 120 nM, respectively.

Regarding `N#CC1=C(N)Oc2c(ccc3cnccc23)C1c1cncc(Br)c1` (stereo not given), the EC50 in assay [5] was determined as 120 nM; in assay [3] it was 150 nM.

Regarding `N#CC1=C(N)Oc2c(ccc3[nH]ccc23)C1c1cccc(C#N)c1` (stereo not given), the EC50 in assay [5] and in assay [3] was 43 nM each time.

Turning to `COc1cc(C2C(C#N)=C(N)Oc3c2ccc2[nH]ccc32)cc(OC)c1OC` (stereo not given), the 50% effective concentration (EC50) worked out at 30 nM in assay [5] and 77 nM in assay [3].

Take `COc1cc(C2C(C#N)=C(N)Oc3c2ccc2cnccc32)cc(OC)c1OC` (stereo not given): the concentration for a half-maximal effect (EC50) in assay [5] is 120 nM; in assay [3] it was 440 nM.

With `COc1cc(C2C(C#N)=C(N)Oc3c2ccc2nccnc32)cc(Br)c1OC` (stereo not given), the half-maximal effective concentration (EC50) in assay [5] turned out to be 460 nM; in assay [3], 860 nM. Moreover, the concentration for 50% growth inhibition (GI50) in assay [1] was found to be 450 nM; in assay [2], 550 nM.

With `COc1cc(C2C(C#N)=C(N)Oc3c2ccc2[nH]c(C)cc32)cc(Br)c1OC` (stereo not given), the results for the GI50 in assay [1] and in assay [2] were 89 nM and 140 nM, respectively. For the same compound, in assay [3], the 50% effective concentration (EC50) amounted to 57 nM.

In the case of `Cc1cncc(C2C(C#N)=C(N)Oc3c2ccc2cnccc32)c1` (stereo not given), the half-maximal effective concentration (EC50) is 230 nM in assay [5] and 290 nM in assay [3].

As for `COc1cc(C2C(C#N)=C(N)Oc3c2ccc2[nH]ccc32)cc(Br)c1OC` (stereo not given), the 50% growth inhibitory concentration (GI50) in assay [1] is 8 nM; in assay [2], 19 nM. Moreover, in assay [3], a half-maximal response (EC50) required 13 nM. This compound also yielded an IC50 in assay [4] of 400 nM.

Regarding `N#CC1=C(N)Oc2c(ccc3[nH]ccc23)C1c1cccnc1` (stereo not given), the 50% effective concentration (EC50) in assay [5] amounted to 110 nM; in assay [3], 190 nM.

Consider `N#CC1=C(N)Oc2c(ccc3cc[nH]c23)C1c1cccc(C#N)c1` (stereo not given), for which the EC50 in assay [5] came out at 120 nM; in assay [3] it was 130 nM.

As to `COc1cc(C2C(C#N)=C(N)Oc3c2ccc2ncccc32)cc(OC)c1OC` (stereo not given), the concentration giving a half-maximal response (EC50) in assay [5] came out at 160 nM; in assay [3] it was 22 nM.

Consider `COc1cc(C2C(C#N)=C(N)Oc3c2ccc2ccccc32)cc(I)c1OC` (stereo not given), for which the concentration giving a half-maximal response (EC50) in assay [5] was 64 nM; in assay [3], 128 nM.

As to `COc1cc(C2C(C#N)=C(N)Oc3c2ccc(N)c3N)cc(Br)c1OC` (stereo not given), the GI50 amounted to 150 nM in assay [1] and 31 nM in assay [2].

For `COc1cc(C2C(C#N)=C(N)Oc3c2ccc2cc[nH]c32)cc(OC)c1OC` (stereo not given), the concentration giving a half-maximal response (EC50) is 72 nM in assay [5] and 180 nM in assay [3].

On to `COc1cccc(C2C(C#N)=C(N)Oc3c2ccc2cc[nH]c32)c1` (stereo not given), for which the figures for the EC50 in assay [5] and in assay [3] were 88 nM and 140 nM, respectively.

Take `Cc1cncc(C2C(C#N)=C(N)Oc3c2ccc2[nH]ccc32)c1` (stereo not given): the EC50 in assay [5] amounted to 13 nM; in assay [3] it was 65 nM. The GI50 in assay [1] is 73 nM; in assay [2] it was 100 nM.
